Laboratory results published in article PMC7557569 (RSC Medicinal Chemistry, 2020).

What was measured:
EphA3 = biological target: T1, EphA3 (Homo sapiens, UniProt P29320); details: EphA3, DSF; first generation inhibitors; ref 8d; cited from earlier work
T1 sequence (P29320 21-983): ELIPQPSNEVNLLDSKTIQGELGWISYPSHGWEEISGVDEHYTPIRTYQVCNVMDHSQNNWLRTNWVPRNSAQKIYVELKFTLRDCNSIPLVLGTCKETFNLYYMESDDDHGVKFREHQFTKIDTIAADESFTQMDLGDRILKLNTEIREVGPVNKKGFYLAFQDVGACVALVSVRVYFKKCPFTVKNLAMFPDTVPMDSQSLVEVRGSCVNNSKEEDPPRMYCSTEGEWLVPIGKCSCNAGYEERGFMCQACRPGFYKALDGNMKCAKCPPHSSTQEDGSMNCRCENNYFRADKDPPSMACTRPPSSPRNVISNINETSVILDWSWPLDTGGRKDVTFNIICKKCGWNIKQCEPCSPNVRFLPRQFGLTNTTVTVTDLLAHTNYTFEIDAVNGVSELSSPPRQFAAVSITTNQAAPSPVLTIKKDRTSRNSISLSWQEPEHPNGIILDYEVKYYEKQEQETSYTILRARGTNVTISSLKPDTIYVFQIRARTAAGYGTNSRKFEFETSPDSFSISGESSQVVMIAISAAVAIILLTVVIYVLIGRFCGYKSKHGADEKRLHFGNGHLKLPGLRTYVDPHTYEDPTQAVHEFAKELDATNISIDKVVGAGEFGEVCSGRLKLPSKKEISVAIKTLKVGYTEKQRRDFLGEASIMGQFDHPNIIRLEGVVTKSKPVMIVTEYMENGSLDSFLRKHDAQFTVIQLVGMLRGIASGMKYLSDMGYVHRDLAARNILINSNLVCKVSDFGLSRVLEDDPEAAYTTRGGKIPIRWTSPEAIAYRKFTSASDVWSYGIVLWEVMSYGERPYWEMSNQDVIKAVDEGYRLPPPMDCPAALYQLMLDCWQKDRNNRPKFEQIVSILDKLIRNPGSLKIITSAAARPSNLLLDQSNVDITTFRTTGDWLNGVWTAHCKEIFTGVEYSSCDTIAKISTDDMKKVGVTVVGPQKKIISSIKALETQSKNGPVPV

[1] = test system: human umbilical vein endothelial cells (HUVEC); details: HUVEC tube formation; previously developed inhibitors; cited from earlier work
K-562 cell line = experiment: NCI-60 cancer cell line panel, growth inhibition; assay type: cell-based; details: Homo sapiens, K562
RI-1 cell line xenograft = experiment: Mouse xenograft model with the ABC DLBCL RI-1 cell line; assay type: in vivo; details: NOD-Scid mice, RI-1 xenograft; for tolerability / general toxicity and body weight: 100 mg kg^-1 IP
Procedure, shortened: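 NOD-Scid mice were inoculated subcutaneously with RI-1 ABC-DLBCL cells (15 × 10^6). They were split into groups of n = 4 given test compound at 100 mg kg−1 IP once every 5 days, or control vehicle. Tumor volume (mm3) and body weight were followed to day 15.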

Cc1ccc(O)cc1-n1c(N)c(C(N)=O)c2nc3ccccc3nc21 [Compound 1]
Thermal shift (ΔTm) (EphA3): 11.2 °C | inhibition of total branching points [1]: 23% | inhibition of total loops [1]: 21% | inhibition of tube length [1]: 9%

NC(=O)c1c(N)n(-c2ccc(NC(=O)Nc3cccc(C(F)(F)F)c3)cc2)c2nc3ccccc3nc12 [Compound 2]
inhibition of total branching points [1]: 9% | inhibition of total loops [1]: 13% | inhibition of tube length [1]: 5%

Cc1ccc(-n2nc(C(C)(C)C)cc2NC(=O)Nc2ccc(-n3c(N)c(C(N)=O)c4nc5ccccc5nc43)cc2)cc1 [Compound 8a]
GI50 (K-562 cell line): 31 nM | tolerability / general toxicity and body weight (RI-1 cell line xenograft): very toxic already after the first dose

CC(C)(C)c1cc(NC(=O)Nc2ccc(-n3c(N)c(C(N)=O)c4nc5ccccc5nc43)cc2)n(-c2ccc3ncccc3c2)n1 [Compound 8b]
GI50 (K-562 cell line): < 10 nM | tolerability / general toxicity and body weight (RI-1 cell line xenograft): well tolerated with no general toxicity or body-weight loss | xenograft tumor size versus control group (RI-1 cell line xenograft; 100 mg kg^-1 IP once every 5 days, day 15): three times smaller
